Laboratory results taken from ChEMBL document CHEMBL1155469, “Peptide nucleic acids conjugated to short basic peptides show improved pharmacokinetics and antisense activity in adipose tissue” (J Med Chem, 2010).
The source made the active and inactive calls. The calls are words filed in the database; no cut-off is given here.

Legend:
Mus musculus [1] = experiment: Acute toxicity in Balb/C mouse assessed as change in organ weight at 2.5 to 12.5 mg/kg, ip administered BID for 5 days measured 48 hrs after last dose; format: organism-based; parameters: dose 2.5-12.5 mg/kg, route intraperitoneal; details: in vivo
Summary of the method: (§1)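 Male Balb/c mice aged 6–8 weeks, n=4 per group, dosed i.p. with compound suspended in PBS and filter sterilized, 10 ul/g body weight. Body weight tracked throughout the live phase. Under isoflurane anaesthesia, terminal cardiac-puncture bleed; serum taken for transaminases and other chemistries. Sacrifice by cervical dislocation 48 h after last dose, with liver and spleen weighed at necropsy. Kidneys examined by histopathology.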

Mus musculus [2] = experiment: Acute toxicity in Balb/C mouse assessed as change in serum chemistry at 2.5 to 12.5 mg/kg, ip administered BID for 5 days measured 48 hrs after last dose; format: organism-based; parameters: dose 2.5-12.5 mg/kg, route intraperitoneal; details: in vivo; summary of the method: as §1
Mus musculus [3] = experiment: Inhibition of PTEN expression in Balb/C mouse liver assessed as increase in mRNA levels at 2.5 to 12.5 mg/kg, ip administered BID for 5 days measured 48 hrs after last dose […]; format: functional, organism-based
Summary of the method: (§2)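 Male Balb/c mice, n=4 per group, dosed i.p. in PBS and sacrificed 48 h after last dose. Liver, kidney and adipose tissue homogenised at once in 4 M guanidine isothiocyanate, 25 mM EDTA, 50 mM Tris-HCl pH 6. RNA purified on columns and run by fluorescence-based quantitative RT-PCR. Target transcript levels normalised to cyclophilin A and expressed relative to saline-treated controls.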

Mus musculus [4] = experiment: Inhibition of PTEN expression in Balb/C mouse kidney assessed as increase in mRNA levels at 2.5 to 12.5 mg/kg, ip administered BID for 5 days measured 48 hrs after last dose […]; format: functional, organism-based; summary of the method: as §2
Mus musculus [5] = experiment: Inhibition of PTEN expression in Balb/C mouse adipose tissue assessed as increase in mRNA levels at 2.5 to 12.5 mg/kg, ip administered BID for 5 days measured 48 hrs after last dose by […]; format: functional, organism-based; summary of the method: as §2
Mus musculus [6] = experiment: Acute toxicity in Balb/C mouse assessed as change in body weight at 2.5 to 12.5 mg/kg, ip administered BID for 5 days measured 48 hrs after last dose; format: organism-based; parameters: dose 2.5-12.5 mg/kg, route intraperitoneal; details: in vivo; summary of the method: as §1

Cc1cn(CC(=O)N(CCNC(=O)CN(CCNC(=O)[C@H](CCCNC(=N)N)N(CCNC(=O)[C@H](CCCNC(=N)N)NC(=O)[C@H](CCCCNC(=N)N)NC(=O)[C@H](Cc2ccccc2)NC(=O)[C@H](CCCCNC(=N)N)NC(=O)[C@H](CCCCNC(=N)N)NC(=O)[C@H](CCCCNC(=N)N)NC(=O)[C@H](C)NC(=O)[C@H](CCCNC(=N)N)NC(=O)[C@H](CCCCNC(=N)N)NC(=O)[C@H](Cc2ccccc2)NC(=O)[C@H](C)NC(=O)[C@H](CCCNC(=N)N)NC(=O)[C@H](CCCCNC(=N)N)NC(=O)CN)C(=O)Cn2cc(C)c(=O)[nH]c2=O)C(=O)Cn2ccc(N)nc2=O)CC(=O)NCCN(CC(=O)NCCN(CC(=O)NCCN(CC(=O)NCCN(CC(=O)NCCN(CC(=O)NCCN(CC(=O)NCCN(CC(=O)NCCN(CC(=O)NCCN(CC(=O)NCCN(CC(=O)NCCN(CC(=O)NCCN(CC(=O)NCCN(CC(=O)N[C@@H](CCCCN)C(N)=O)C(=O)Cn2cnc3c(N)ncnc32)C(=O)Cn2ccc(N)nc2=O)C(=O)Cn2cnc3c(N)ncnc32)C(=O)Cn2cc(C)c(=O)[nH]c2=O)C(=O)Cn2ccc(N)nc2=O)C(=O)Cn2cc(C)c(=O)[nH]c2=O)C(=O)Cn2cnc3c(N)ncnc32)C(=O)Cn2ccc(N)nc2=O)C(=O)Cn2cnc3c(N)ncnc32)C(=O)Cn2ccc(N)nc2=O)C(=O)Cn2cnc3c(=O)[nH]c(N)nc32)C(=O)Cn2cnc3c(N)ncnc32)C(=O)Cn2ccc(N)nc2=O)c(=O)[nH]c1=O
Activity (Mus musculus [1]): Non-toxic | Activity (Mus musculus [2]): Non-toxic | Activity (Mus musculus [3]): inactive | Activity (Mus musculus [4]): inactive | Activity (Mus musculus [5]): inactive | Activity (Mus musculus [6]): Non-toxic
